Measurements of several laboratories.
Protocols differ between the studies behind these lines. pIC50: −log10 of the molar value.
Cell line: K562
Effect on: cell growth or viability

Compound	technique	tested at	time	measurement	value
COc1ccc(C(=O)/C=C/c2ccc3c(c2)OCCO3)cc1S(N)(=O)=O	SRB	10 µM		inhibition	83%
COc1cccc(Oc2ccccc2NC(=O)CNC(=O)c2cccc3ccccc23)c1	SRB		48 h	GI50	0.129 µM
COc1ccc(C(=O)/C=C/c2cccc3ccccc23)cc1S(N)(=O)=O	SRB		48 h	GI50	1.7 µM
CNC(=O)c1cc(OC)cc2c(N3CCc4c(cc(Cn5ccnc5)cc4-c4cn(C)nc4C(F)(F)F)C3=O)ccnc12	ATP luminescence		5 days	GI50	9.7 µM
COC(=O)CCC1=CC2C=CC=CC1C2C1CCCCC1=O (centres unmarked)	flow cytometry			pIC50	7.21
COc1ccccc1S(=O)(=O)Nc1ccc2c(c1)CN(C)C(=O)N2	ATP luminescence			GI50	> 20 µM
CCCCCCCCC1=CC2C=CC=CC1C2C1CCCCC1=O (centres unmarked)	flow cytometry			pIC50	7.39
COc1ccc2nccc(N3CCc4c(cc(Cn5ccnc5)cc4-c4cn(C)nc4C(F)(F)F)C3=O)c2c1	ATP luminescence		5 days	GI50	13 µM
